Source: PMC8939876 (RSC Advances, 2019)

Assays:
Assay type in all cases: cell-based
[1] = system: Plasmodium falciparum D6 (CQ-sensitive); settings: D6, read-out: In vitro activity (IC50 nM) D6
[2] = system: Plasmodium falciparum Dd2 (MDR strain with Old World genetic background); settings: DD2, read-out: In vitro activity (IC50 nM) Dd2
[3] = system: Plasmodium falciparum 7G8 (MDR strain with New World genetic background); settings: 7G8, read-out: In vitro activity (IC50 nM) 7G8
[4] = system: HepG2 cells; test: HepG2 cytotoxicity assay; settings: Homo sapiens, HepG2, read-out: Cytotoxicity (nM) vs. HepG2
Method in brief: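 HepG2 cells kept in RPMI-1640 with 10% FBS (37 °C, 5% CO2) were seeded at 2 × 10^4/well and left to attach overnight. Test compound (10 mM DMSO stock) was serially diluted in medium and applied for 24–36 h. Cells then had fresh medium for 24 h more, then resazurin (final 10 μM) for 3 h. Fluorescence read at ex 560/em 590 nm. IC50 from nonlinear logistic regression.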

[5] = system: panel of Plasmodium falciparum malaria parasites; settings: for antimalarial activity against all tested strains (in words): D6, Dd2, 7G8 strains; for therapeutic index (the ratio of cytotoxicity to antimalarial therapeutic efficacy): HepG2 cytotoxicity vs antimalarial IC50

COc1ccc2c(=O)c3cc(Oc4ccc(Cl)cc4)ccc3[nH]c2c1 [2e, 2-(4-Chlorophenoxy)-6-methoxyacridin-9(10H)-one]
IC50 [1]: 8.84 nM | IC50 [2]: 11.7 nM | IC50 [3]: 13.5 nM | CC50 [4]: > 200000 nM | antimalarial activity against all tested strains (in words) [5]: excellent activity | therapeutic index (the ratio of cytotoxicity to antimalarial therapeutic efficacy) [5]: high

COc1ccc2c(=O)c3cc(S(=O)(=O)C(F)(F)F)ccc3[nH]c2c1 [2g, 6-Methoxy-2-((trifluoromethyl)sulfonyl)acridin-9(10H)-one]
IC50 [1]: 11.6 nM | IC50 [2]: 11.6 nM | IC50 [3]: 22.2 nM | CC50 [4]: > 200000 nM | antimalarial activity against all tested strains (in words) [5]: excellent activity | therapeutic index (the ratio of cytotoxicity to antimalarial therapeutic efficacy) [5]: high

COc1ccc2[nH]c3ccc(Oc4ccc(Cl)cc4)cc3c(=O)c2c1 [2p, 2-(4-Chlorophenoxy)-7-methoxyacridin-9(10H)-one]
IC50 [1]: 573 nM | IC50 [2]: 513 nM | IC50 [3]: 911 nM | CC50 [4]: > 200000 nM

O=C1C(O)=C([C@H]2CC[C@H](c3ccc(Cl)cc3)CC2)C(=O)c2ccccc21 [ATV, atovaquone, reference compound]
IC50 [1]: 0.1 nM | IC50 [2]: 0.1 nM

CCN(CC)CCCC(C)Nc1ccnc2cc(Cl)ccc12 (centres unmarked) [CQ, chloroquine, reference compound]
IC50 [3]: 172 nM

COc1ccc2[nH]c3c(F)c(F)c(F)c(F)c3c(=O)c2c1 [2t, 1,2,3,4-Tetrafluoro-7-methoxyacridin-9(10H)-one]
IC50 [1]: > 2500 nM | IC50 [2]: 1950 nM | IC50 [3]: 393 nM | CC50 [4]: > 200000 nM

O=c1c2cc(OCCCl)ccc2[nH]c2cc(F)cc(F)c12 [2u, 7-(2-Chloroethoxy)-1,3-difluoroacridin-9(10H)-one]
IC50 [1]: 11.6 nM | IC50 [2]: 0.91 nM | IC50 [3]: 1.22 nM | CC50 [4]: > 200000 nM | antimalarial activity against all tested strains (in words) [5]: excellent activity | therapeutic index (the ratio of cytotoxicity to antimalarial therapeutic efficacy) [5]: high

COc1ccc2c(=O)c3c(F)c(F)c(F)c(F)c3[nH]c2c1 [2n, 1,2,3,4-Tetrafluoro-6-methoxyacridin-9(10H)-one]
IC50 [1]: 257 nM | IC50 [2]: 325 nM | IC50 [3]: 41.8 nM | CC50 [4]: > 200000 nM

COc1ccc2c(=O)c3cc(OC(F)(F)F)ccc3[nH]c2c1 [2d, 6-Methoxy-2-(trifluoromethoxy)acridin-9(10H)-one]
IC50 [1]: 0.103 nM | IC50 [2]: 1.1 nM | IC50 [3]: 1.51 nM | CC50 [4]: > 200000 nM | antimalarial activity against all tested strains (in words) [5]: excellent activity | therapeutic index (the ratio of cytotoxicity to antimalarial therapeutic efficacy) [5]: high

O=c1c2cc(OC(F)(F)F)ccc2[nH]c2cc3ccccc3cc12 [2x, 2-(Trifluoromethoxy)benzo[b]acridin-12(5H)-one]
IC50 [1]: 7.03 nM | IC50 [2]: 0.563 nM | IC50 [3]: 16.5 nM | CC50 [4]: > 200000 nM | antimalarial activity against all tested strains (in words) [5]: excellent activity | therapeutic index (the ratio of cytotoxicity to antimalarial therapeutic efficacy) [5]: high

COc1ccc2[nH]c3ccc(OC(F)(F)F)cc3c(=O)c2c1 [2o, 2-Methoxy-7-(trifluoromethoxy)acridin-9(10H)-one]
IC50 [1]: 632 nM | IC50 [2]: 425 nM | IC50 [3]: 437 nM | CC50 [4]: > 200000 nM

COc1ccc2[nH]c3ccc(C#N)cc3c(=O)c2c1 [2r, 7-Methoxy-9-oxo-9,10-dihydroacridine-2-carbonitrile]
IC50 [1]: 983 nM | IC50 [2]: 932 nM | IC50 [3]: > 2500 nM | CC50 [4]: > 200000 nM

COc1cccc2c(=O)c3cc(OC(F)(F)F)ccc3[nH]c12 [2v, 5-Methoxy-2-(trifluoromethoxy)acridin-9(10H)-one]
IC50 [1]: 27.7 nM | IC50 [2]: 15.5 nM | IC50 [3]: 46.3 nM | CC50 [4]: 139000 nM | antimalarial activity against all tested strains (in words) [5]: excellent activity | therapeutic index (the ratio of cytotoxicity to antimalarial therapeutic efficacy) [5]: high

CCN(CC)CCn1c2ccc([N+](=O)[O-])cc2c(=O)c2ccc(OC)cc21 [2l, 10-(2-(Diethylamino)ethyl)-6-methoxy-2-nitroacridin-9(10H)-one]
IC50 [1]: 405 nM | IC50 [2]: 684 nM | IC50 [3]: 462 nM | CC50 [4]: 12300 nM

COc1ccc2[nH]c3c(OC(F)(F)F)cccc3c(=O)c2c1 [2q, 2-Methoxy-5-(trifluoromethoxy)acridin-9(10H)-one]
IC50 [1]: 1490 nM | IC50 [2]: 1680 nM | IC50 [3]: > 2500 nM | CC50 [4]: > 200000 nM

COc1ccc2c(=O)c3cc(C#N)ccc3[nH]c2c1 [2i, 6-Methoxy-9-oxo-9,10-dihydroacridine-2-carbonitrile]
IC50 [1]: 100 nM | IC50 [2]: 177 nM | IC50 [3]: 228 nM | CC50 [4]: > 200000 nM

COc1ccc2[nH]c3cc(F)cc(F)c3c(=O)c2c1 [2s, 1,3-Difluoro-7-methoxyacridin-9(10H)-one]
IC50 [1]: 0.05 nM | IC50 [2]: 0.29 nM | IC50 [3]: 0.2 nM | CC50 [4]: > 200000 nM | antimalarial activity against all tested strains (in words) [5]: excellent activity | therapeutic index (the ratio of cytotoxicity to antimalarial therapeutic efficacy) [5]: high

COc1ccc2c(=O)c3cc([N+](=O)[O-])ccc3[nH]c2c1 [2j, 6-Methoxy-2-nitroacridin-9(10H)-one]
IC50 [1]: 84.1 nM | IC50 [2]: 98.1 nM | IC50 [3]: 35 nM | CC50 [4]: > 200000 nM

Cc1ccc2[nH]c3ccc(OC(F)(F)F)cc3c(=O)c2c1 [2w, 2-Methyl-7-(trifluoromethoxy)acridin-9(10H)-one]
IC50 [1]: 63.1 nM | IC50 [2]: 49.2 nM | IC50 [3]: 109 nM | CC50 [4]: > 200000 nM

COc1ccc2c(=O)c3cccc(OC(F)(F)F)c3[nH]c2c1 [2f, 3-Methoxy-5-(trifluoromethoxy)acridin-9(10H)-one]
IC50 [1]: 782 nM | IC50 [2]: 753 nM | IC50 [3]: 1140 nM | CC50 [4]: > 200000 nM
